Consider 93 compounds from PubChem BioAssay AID809 (SRMLSC, 2007).

The test system of the experiment is S. cerevisiae DeaD BB579, nicotinamide rescue growth, OD615 48 h. The experiment can be described thus: rescue of nicotinamide-suppressed growth of yeast BB579, dose response, yeast lifespan extension project, S. cerevisiae (AID 809). The method in brief:
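System – S. cerevisiae DeaD strain BB579 · Buffer or medium – CSMM-D glucose restrictive medium · Times – culture pre-incubation 4 h, then compound exposure 48 h, both 30 °C · Signal – OD615 absorbance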

The source made the active and inactive calls.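 The calls were made as follows: active = EC50 for reversing nicotinamide-shortened yeast lifespan at or below a set limit; inactive = EC50 above that limit.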

As usually defined, the EC50 is the concentration needed to bring the measured effect to its halfway point. With `O=C(O)CCCCCN1C(=O)/C(=C\c2ccncc2)SC1=S`, the EC50 is > 10 µM (inactive).

`CC(C)(C)C(=O)Cn1c(=N)n(Cc2ccccc2)c2ccccc21`: the EC50 is 9.33 µM.

Take `O=C(NC(=S)NNS(=O)(=O)c1ccccc1)c1ccc([N+](=O)[O-])cc1`: the EC50 was > 10 µM (inactive).

Consider `CN(Cc1c(O)ccc2c1oc(=O)c1ccccc12)C1CCCCC1`, for which the EC50 is > 10 µM (inactive).

With `CCCc1cc(=O)oc2cc(C)c(CN3CCCC3)c(O)c12`, the EC50 is 6.15 µM.

In the case of `COc1ccc(CCN2C(=O)C(O)=C(C(=O)c3ccco3)C2c2cccs2)cc1OC` (stereo not drawn), the EC50 was 8.94 µM.

With `Cc1cc(C)n(-c2ccc(OCC(=O)O)nn2)n1`, the EC50 was > 10 µM (inactive).

Take `Cc1ccc(Oc2nc3ccccc3n3c(C)nnc23)c(C)c1`: the EC50 was > 10 µM (inactive).

Regarding `CS(=O)(=O)c1nc(-c2cccs2)cc(C(F)(F)F)n1`, the EC50 was 3.91 µM.

For the compound `CCc1nnc(N2C(=O)c3ccc(Oc4ccc([N+](=O)[O-])cc4)cc3C2=O)s1`, the EC50 is > 10 µM (inactive).

Turning to `COc1ccc(/C=C(\C#N)C(=O)N2CCOCC2)cc1Br`, the EC50 is 8.72 µM.

On to `Oc1ccc2ccccc2c1C=Nc1ccccc1-c1nc2ccccc2[nH]1`, for which the EC50 was > 10 µM (inactive).

Regarding `CC(=C1C(=O)c2ccccc2C1=O)N1CCN(c2ccccn2)CC1`, the EC50 is 7.21 µM.

Regarding `O=c1cc(-c2ccccc2Cl)oc2ccc([N+](=O)[O-])c(O)c12`, the EC50 is 7.35 µM.

Turning to `CC1=C(C#N)C2C(/C1=N/O)C2(C)C` (stereo not drawn), the EC50 is > 10 µM (inactive).

On to `COc1ccc(OC)c(NC(=S)N2CCN(C/C=C/c3ccccc3)CC2)c1`, for which the EC50 was > 10 µM (inactive).

As to `COCCCNC(CC(=O)Nc1ccc(OC)cc1OC)C(=O)O` (stereo not drawn), the EC50 is > 10 µM (inactive).

In the case of `Cc1ccc(N2NC(=O)/C(=C\c3cc4c(cc3[N+](=O)[O-])OCO4)C2=O)cc1C`, the EC50 was > 10 µM (inactive).

For `CCn1ncc(/C=N/NC(=O)c2ccc3c(c2)OCO3)c1C`, the EC50 is > 10 µM (inactive).

Regarding `O=C(CSc1nc2ccccc2o1)c1cc2ccccc2oc1=O`, the EC50 was > 10 µM (inactive).

Turning to `Nc1cccc2c1C(=O)N(C(=O)c1ccc(Cl)c(S(=O)(=O)N3CCCCCC3)c1)C2=O`, the EC50 is 7.66 µM.

As to `CC(C)c1nnc(NC(=O)c2c(O)c3cccc4c3n(c2=O)CCC4)s1`, the half-maximal effective concentration (EC50) is 4.31 µM.

For the compound `CCOC(=O)Cc1csc(NC(=O)c2c(O)c3ccccc3n(CC(C)C)c2=O)n1`, the EC50 was 9.63 µM.

Regarding `CSC1=NSC2=NC(=O)/C(=C\c3cccs3)C(=N)N12`, the concentration for a half-maximal effect (EC50) was 3.28 µM.

Turning to `O=C(Nc1ccc(S(=O)(=O)N2CCc3ccccc3C2)cc1)c1ccccc1`, the EC50 is > 10 µM (inactive).

Consider `O=C(COc1ccc2ccccc2c1)Nc1cccc(C(=O)Nc2ccccc2C(=O)O)c1`, for which the concentration for a half-maximal effect (EC50) is 8.35 µM.

Take `COC(=O)c1cc(OC)c(OC)cc1NC(=S)Nc1cccc(C(C)=O)c1`: the EC50 is > 10 µM (inactive).

For the compound `COc1ccc2c(=O)c3c(=O)n(Cc4ccco4)c(-c4ccco4)nc3oc2c1`, the EC50 was 9.69 µM.

Regarding `O=C(Oc1ccc2c(c1)OCO2)C12CC3CC(CC(C3)C1)C2`, the EC50 was > 10 µM (inactive).

Take `COc1cc(C(C[N+](=O)[O-])c2c(-c3ccccc3)cc3ccccn23)cc(OC)c1OC` (stereo not drawn): the EC50 was > 10 µM (inactive).

In the case of `CCN1C(=O)C(=Cc2ccc(C)s2)C(=O)N(CC)C1=S`, the concentration for a half-maximal effect (EC50) was 3.74 µM.

Consider `Cc1ccc(NC(=O)C2C(=O)N(C)c3ccccc32)cc1` (stereo not drawn), for which the EC50 is > 10 µM (inactive).

With `CC1C/C(=C\c2cccnc2)C(=O)/C(=C/c2cccnc2)C1` (stereo not drawn), the EC50 is 4.26 µM.

In the case of `CCOC(=O)C1=C(C)Nc2nc(=S)[nH]n2C1c1ccc(Cl)cc1` (stereo not drawn), the 50% effective concentration (EC50) was 5.46 µM.

In the case of `C=C(C(=O)c1ccccc1)C(C)C(=C)C(=O)c1ccccc1`, the EC50 was 4.62 µM.

With `O=C1c2ccccc2C(=O)N1Cc1nc2ccccc2c(=O)n1-c1ccc(Br)cn1`, the EC50 is 1.67 µM.

In the case of `CN1C(=O)/C(=C/c2cccn2-c2ccc3ccccc3c2)C(=O)NC1=S`, the EC50 is 5.73 µM.

As to `Cc1nn(C(C)(C)C)c(OC(=O)c2ccc(Br)o2)c1Sc1ccccc1`, the concentration giving a half-maximal response (EC50) is 7.84 µM.

In the case of `CCCCCn1c(=O)c(C(=O)NCc2ccccn2)c(O)c2ccccc21`, the EC50 is > 10 µM (inactive).

In the case of `Cc1nc2c(=O)n(C)c(=O)n(C)c2nc1Cl`, the EC50 was 1.72 µM.

For the compound `COc1cnc(-c2ccccn2)nc1Sc1cccc(Cl)c1`, the EC50 is 4.44 µM.

Regarding `CCc1oc2ccccc2c1C(=O)CCN1CCCCC1`, the EC50 is 8.21 µM.

Regarding `CCc1ccc(CC2S/C(=C(\C#N)C(C)=O)NC2=O)cc1` (stereo not drawn), the EC50 was > 10 µM (inactive).

Regarding `CC(C)(C)C1CCc2[nH]nc(C(=O)O)c2C1` (stereo not drawn), the 50% effective concentration (EC50) is 1.2 µM.

For the compound `O=c1cc(O)c2c(=O)n(-c3ccccc3)c3c(c2o1)CCCCC3`, the EC50 was 5.16 µM.

Turning to `CC(C)C(c1nnnn1Cc1ccccc1)N1CCN(Cc2ccc3c(c2)OCO3)CC1` (stereo not drawn), the EC50 is > 10 µM (inactive).

Regarding `CC(=O)Oc1c(C(=O)c2nnc(C)o2)c(=O)n(C)c2ccccc12`, the EC50 was > 10 µM (inactive).

For `Cc1cc2c(c(=O)n1CCc1ccccc1)C(c1ccco1)C(C#N)=C(N)O2` (stereo not drawn), the EC50 is > 10 µM (inactive).

For `O=S1(=O)C=C(Sc2nc3ccccc3s2)c2ccccc21`, the EC50 was > 10 µM (inactive).

Turning to `O=C1CC(c2ccccc2)CC(O)=C1C=NCCN1CCN(C(=O)Cc2ccccc2)CC1` (stereo not drawn), the EC50 is 6.72 µM.

As for `COc1cccc(C2CC3C(=O)C=CC2N3Cc2ccccc2)c1` (stereo not drawn), the EC50 was 6.1 µM.

Take `C/C(=N\NC(=O)c1cccc(Cl)c1)C1C(=O)c2ccccc2C1=O`: the EC50 was > 10 µM (inactive).

On to `COc1ccccc1C(=O)Oc1ccc2c(c1)O/C(=C\c1ccncc1)C2=O`, for which the EC50 is > 10 µM (inactive).

On to `O=C(/C=C/c1ccccc1)Nc1ncn[nH]1`, for which the EC50 was > 10 µM (inactive).

In the case of `CCOC(=O)C1Cc2cc3c(cc2C1=O)CC(C(=O)OCC)C3=O` (stereo not drawn), the half-maximal effective concentration (EC50) is 5.89 µM.

For the compound `Cc1ccc(S(=O)(=O)N[C@@H](Cc2ccccc2)C(=O)CCl)cc1`, the EC50 was 5.97 µM.

With `COc1ccc(CN2CCN(C(=O)COc3cccc(C)c3)CC2)c(OC)c1`, the EC50 was > 10 µM (inactive).

On to `O=C(N/N=C/c1ccccc1)c1c(O)c2ccccc2[nH]c1=O`, for which the EC50 is 0.58 µM.

With `C=CCn1c(C)cc(C(=O)CSc2nc3ccccc3c(=O)[nH]2)c1C`, the EC50 was > 10 µM (inactive).

As to `CCCC(=Nc1ccc(N)cc1)C1=C(O)C(C(=O)OC)C(C)(C)CC1=O` (stereo not drawn), the EC50 is 8.85 µM.

With `Nc1sc(-c2ccccc2)cc1C(=O)O`, the EC50 was > 10 µM (inactive).

With `Cc1ccnc(-n2c(C)cc(/C=C3\C(=O)NC(=S)N(C)C3=O)c2C)c1`, the EC50 was > 10 µM (inactive).

In the case of `COc1ccc(C(=O)Nc2ccc(OCc3ccccc3)cc2)cc1[N+](=O)[O-]`, the EC50 was > 10 µM (inactive).

With `O=C1ON=C(c2ccccc2)/C1=C/c1ccc(-c2ccccc2[N+](=O)[O-])o1`, the EC50 was 3.82 µM.

As for `Cc1ccc(C(=O)/C=C\C(=O)c2ccc(C)cc2)cc1`, the EC50 is 9.15 µM.

As to `CN(C)C1(c2nnnn2CCOC(=O)Nc2ccc(Cl)cc2)CCCCC1`, the EC50 was > 10 µM (inactive).

With `COc1cccc(C(=O)Oc2cc(N)n(S(=O)(=O)c3ccc(C)cc3)n2)c1OC`, the half-maximal effective concentration (EC50) is 9.26 µM.

For `CCc1cc2c(=O)c(Oc3ccccc3)c(C)oc2cc1O`, the EC50 was > 10 µM (inactive).

`O=C(O)c1ccc(O)c(N2C(=O)Nc3ccccc3N2O)c1`: the EC50 is > 10 µM (inactive).

With `CCCCC(c1nnnn1CC1CCCO1)N1CCN(c2nc3ccccc3s2)CC1` (stereo not drawn), the EC50 was > 10 µM (inactive).

Regarding `C/C(=N\NC(=O)c1ccccc1O)C1C(=O)c2ccccc2C1=O`, the concentration giving a half-maximal response (EC50) was below 0.078 µM.

`Cc1cc(C)c(S(=O)(=O)c2ccccc2)c(OC(=O)c2ccc(Cl)cc2Cl)n1`: the concentration giving a half-maximal response (EC50) is 7.48 µM.

For the compound `O=C(NCc1cccnc1)c1ccc(S(=O)(=O)N2CCCCC2)cc1`, the EC50 is > 10 µM (inactive).

Regarding `CN(C)CC(C(=O)c1ccccc1)c1ccccc1` (stereo not drawn), the EC50 was 6.36 µM.

As to `CC(C)CN=C(NS(=O)(=O)c1ccccc1)C(Cl)(Cl)Cl`, the EC50 was 3.99 µM.

`O=C(Nc1scc(-c2cccs2)c1C(=O)O)c1cccs1`: the EC50 is 6.7 µM.

Regarding `O=C(CCC1CCCC1)c1c(O)c2ccccc2oc1=O`, the EC50 is > 10 µM (inactive).

With `CCCCCCCCn1c(=O)c(C(=O)OCC)c(O)c2ccccc21`, the EC50 was 9.18 µM.

`Cc1ccc(C(=O)NNC(=S)NC(=O)c2ccc(Cl)cc2)cc1`: the EC50 was 6.78 µM.

Consider `COCCCN(C(=S)Nc1cc(Cl)cc(Cl)c1)C(C)c1ccncc1` (stereo not drawn), for which the EC50 is > 10 µM (inactive).

With `Cn1nnnc1SCCNCC#Cc1ccccc1`, the EC50 is > 10 µM (inactive).

Take `CC1(C)Oc2ccccc2OC1(O)c1ccc2ccccc2n1` (stereo not drawn): the EC50 was > 10 µM (inactive).

Turning to `O=c1cc(-c2c(F)c(F)c(F)c(F)c2F)oc2c(F)c(F)c(F)c(F)c12`, the EC50 was 5.65 µM.

In the case of `CC1=CN2C(=N)/C(=C/c3ccc([N+](=O)[O-])o3)C(=O)N=C2S1`, the EC50 is 6.69 µM.

As to `COC(=O)CCS(=O)(=O)c1nc(-c2ccccc2)cc(C(F)(F)F)n1`, the EC50 was 1.99 µM.

Turning to `CC(C)n1c(=O)c2c(O)cc(=O)oc2c2ccccc21`, the EC50 was 0.63 µM.

With `Cc1cc(C2C(C#N)=C(N)Oc3n[nH]c(C)c32)c(C)s1` (stereo not drawn), the EC50 is > 10 µM (inactive).

For the compound `CCOC(=O)c1nnn(-c2nonc2N)c1CN1CCc2ccccc2C1`, the EC50 is 9.77 µM.

Take `COC(=O)/C(=C/c1cn(C)c2ccccc12)[N+](=O)[O-]`: the EC50 is 2.24 µM.

`CCOc1ccc(OCC(=O)c2c(O)c3ccccc3oc2=O)cc1`: the EC50 was 3.4 µM.

Take `CC(C)=C1C(=O)NN(c2ccc(C)c(Cl)c2)C1=O`: the EC50 was 9.85 µM.

`COc1ccccc1CN(Cc1nc2ccccc2c(=O)[nH]1)C(=O)Nc1cccc(C)c1`: the EC50 was > 10 µM (inactive).

`CCOC(=O)CCCNC(=O)COc1ccccc1C#N`: the EC50 is > 10 µM (inactive).
